Here are results for 24 compounds from ChEMBL document CHEMBL5356941, “Synthesis, activity and metabolic stability of propan-2-one substituted tetrazolylalkanoic acids as dual inhibitors of cytosolic phospholipase A2α and fatty acid amide hydrolase” (RSC Med Chem, 2023).

Data set [1] is described as follows: Inhibition of porcine platelets cPLA2 alpha using 1-stearoyl-2-arachidonoyl-sn-glycero-3-phosphocholine as substrate incubated for 60 mins by RP-HPLC analysis. Further details: species or system Sus scrofa. The gist of the method:
(§1)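 Stopped with acetonitrile/methanol/0.1 M EDTA containing internal standard and NDGA; released arachidonic acid measured by RP-HPLC, UV 200 nm, after online SPE, with vs without compound. IC50s are means of at least two independent determinations.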

Data set [2] concerns the target T1, Fatty-acid amide hydrolase 1 (Rattus norvegicus, UniProt P97612).
T1 sequence (P97612 whole entry): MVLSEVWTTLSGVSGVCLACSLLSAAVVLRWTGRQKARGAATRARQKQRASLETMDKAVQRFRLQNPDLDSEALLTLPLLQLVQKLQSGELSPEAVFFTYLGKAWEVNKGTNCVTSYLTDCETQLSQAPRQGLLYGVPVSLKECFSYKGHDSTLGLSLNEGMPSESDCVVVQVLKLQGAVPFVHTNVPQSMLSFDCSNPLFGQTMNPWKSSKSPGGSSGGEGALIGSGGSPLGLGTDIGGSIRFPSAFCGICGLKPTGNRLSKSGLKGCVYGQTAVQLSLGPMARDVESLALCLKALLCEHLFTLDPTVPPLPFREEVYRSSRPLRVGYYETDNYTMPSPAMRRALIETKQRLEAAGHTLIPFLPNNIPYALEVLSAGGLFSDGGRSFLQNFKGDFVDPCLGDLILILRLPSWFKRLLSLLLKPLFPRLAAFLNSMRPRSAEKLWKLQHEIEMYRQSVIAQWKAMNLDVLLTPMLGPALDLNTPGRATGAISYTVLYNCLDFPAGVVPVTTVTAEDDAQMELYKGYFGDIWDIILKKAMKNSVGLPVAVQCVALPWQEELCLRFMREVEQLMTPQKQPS
The experiment in a line: Inhibition of rat brain microsome FAAH using N-(2-hydroxyethyl)-4-pyren-1-ylbutanamide as substrate incubated for 60 mins by RP-HPLC analysis. The class given is microsomes.

Data set [3] in a line: Lipophilicity, logP of compound by RP-HPLC analysis. The data set is classed as physicochemical.
Data set [4] can be described thus: Metabolic stability in rat liver S9 fraction assessed as parent compound remaining at 20 uM after 30 mins in presence of NADPH by RP-HPLC analysis. The class given is ADME, subcellular. The following applies: read-out: Stability. The gist of the method: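 Compounds (final 20 μM) incubated aerobically with rat liver S9 fraction with or without NADPH (final 1 mM); stopped after 30 min. Percent parent remaining measured by reversed-phase HPLC with UV or MS detection; means of independent duplicates.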

Data set [5] has as its target T2, Fatty-acid amide hydrolase 1 (Rattus norvegicus) (UniProt P97612).
T2 sequence (whole entry): T1 sequence (P97612 whole entry)
The experiment in a line: Inhibition of rat brain microsome FAAH at 10 uM using N-(2-hydroxyethyl)-4-pyren-1-ylbutanamide as substrate incubated for 60 mins by RP-HPLC analysis relative to control. The class given is microsomes. The gist of the method: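 Rat brain microsomes incubated with N-(2-hydroxyethyl)-4-pyren-1-ylbutanamide (final 100 μM) in PBS containing 0.20% Triton X-100. Reaction stopped after 60 min with acetonitrile/methanol containing 6-pyren-1-ylhexanoic acid as internal standard; released 4-pyren-1-ylbutanoic acid quantified by reversed-phase HPLC with fluorescence detection, with vs without compound. IC50s are means of at least two independent determinations.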

The target of data set [6] is T3, Cytosolic phospholipase A2 (Homo sapiens, UniProt P47712).
T3 sequence (P47712 whole entry): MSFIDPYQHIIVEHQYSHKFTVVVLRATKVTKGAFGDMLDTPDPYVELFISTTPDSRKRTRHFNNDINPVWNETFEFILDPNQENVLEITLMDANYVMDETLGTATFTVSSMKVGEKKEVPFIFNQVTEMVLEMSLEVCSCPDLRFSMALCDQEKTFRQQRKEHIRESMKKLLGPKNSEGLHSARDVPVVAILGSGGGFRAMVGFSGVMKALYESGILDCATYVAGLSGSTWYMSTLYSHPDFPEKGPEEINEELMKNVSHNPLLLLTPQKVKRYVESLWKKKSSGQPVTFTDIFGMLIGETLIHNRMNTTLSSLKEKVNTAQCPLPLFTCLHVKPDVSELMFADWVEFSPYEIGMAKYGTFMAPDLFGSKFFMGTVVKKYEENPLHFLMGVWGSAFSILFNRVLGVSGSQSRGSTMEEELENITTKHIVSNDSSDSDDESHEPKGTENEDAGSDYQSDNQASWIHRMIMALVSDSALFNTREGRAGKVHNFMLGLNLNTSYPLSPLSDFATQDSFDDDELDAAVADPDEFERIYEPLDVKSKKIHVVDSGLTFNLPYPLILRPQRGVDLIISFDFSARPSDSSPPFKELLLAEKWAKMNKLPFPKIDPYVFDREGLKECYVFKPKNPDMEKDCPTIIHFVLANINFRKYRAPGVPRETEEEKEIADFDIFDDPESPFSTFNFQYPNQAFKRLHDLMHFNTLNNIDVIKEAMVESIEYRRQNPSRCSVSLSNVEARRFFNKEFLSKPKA
The experiment in a line: Inhibition of cPLA2 alpha (unknown origin). The gist of the method: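 Stopped with acetonitrile/methanol/0.1 M EDTA containing internal standard and NDGA. Released arachidonic acid quantified by reversed-phase HPLC, UV 200 nm, after online SPE; IC50 as mean of ≥2 independent determinations.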

Data set [7] has as its system Platelet. The experiment in a line: Inhibition of porcine platelets cPLA2 alpha at 10 uM using 1-stearoyl-2-arachidonoyl-sn-glycero-3-phosphocholine as substrate incubated for 60 mins by RP-HPLC analysis relative to control. The data set is classed as cell-based. The note with it: Sus scrofa. The gist of the method: as §1
Data set [8] can be described thus: Aqueous solubility of the compound in PBS at pH 7.4 incubated for 20 hrs by RP-HPLC analysis. The data set is classed as physicochemical. The following applies: buffer, pH 7.4, 20 h. The gist of the method: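 Thermodynamic solubility: 1 mg test compound in 2 mL PBS (0.01 M, pH 7.4), bath-sonicated 10 min, shaken 20 h at room temperature, centrifuged; acetonitrile added to an aliquot of clear supernatant and dissolved compound quantified by reversed-phase HPLC with UV at 240 nm.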

By pIC50 is commonly meant the negative decadic logarithm of the IC50, by convention in mol/L. A low value points to a high IC50. A word on the logP: it is the decadic logarithm of the partition coefficient of the neutral form, usually between octanol and water. Read a high logP as a more lipophilic compound. One may read the inhibition as the share of the control response that was lost under treatment. Read a low inhibition as a response near the control. The term solubility denotes the dissolved amount per volume that the medium holds. Higher therefore signals a readily soluble substance.

pIC50: −log10 of the molar value. In brackets after ≈: the same amount, converted by molar mass. Some results are limits rather than exact numbers.

With `O=C(O)CCc1nnn(CC(=O)COc2ccc(Oc3ccccc3)cc2)n1`, the figures for the pIC50 in data set [1] and in data set [2] were 6.77 and 7.27, respectively. Besides, the logP in data set [3] came to 2.2. The remaining at 0.5 h, 20 µM in data set [4] was < 5%.

As for `CC(Oc1ccc(Oc2ccccc2)cc1)C(=O)Cn1nnnc1CCCC(=O)O` (stereo not drawn), the results for the pIC50 in data set [1] and in data set [2] were 5.32 and 6.77, respectively. In addition, in data set [4], the remaining at 0.5 h, 20 µM stood at 71%.

`CCCCCCOc1ccc(OCC(=O)C(C)n2nnc(CCC(=O)O)n2)cc1` (stereo not drawn): the values for the pIC50 in data set [1] and in data set [2] were 6.74 and < 5.00, respectively. Moreover, the inhibition in data set [5] came out at 31%.

Turning to `O=C(O)CCc1nnnn1CC(=O)COc1ccc(Oc2ccccc2)cc1`, the pIC50 in data set [1] was 5.52; in data set [2], 5.68. Besides, the remaining at 0.5 h, 20 µM in data set [4] turned out to be 52%.

Regarding `CCCCCCOc1ccc(OC(C)C(=O)Cn2nnc(CCCC(=O)O)n2)cc1` (stereo not drawn), the pIC50 in data set [1] was 6.30; in data set [2], 7.47.

As for `CCCCc1ccc(OCC(=O)Cn2nnc(CCC(=O)O)n2)cc1`, the pIC50 in data set [1] is 6.59; in data set [2], 7.57. In data set [3], this compound yielded a log partition coefficient (logP) of 3.

For `CC(C)CCCOc1ccc(OCC(=O)Cn2nnc(CCC(=O)O)n2)cc1`, the results for the pIC50 in data set [1] and in data set [2] were 7.35 and 7.49, respectively. Also, in data set [3], the logP amounted to 3.6.

With `CC(Oc1ccc(Oc2ccccc2)cc1)C(=O)Cn1nnc(CCC(=O)O)n1` (stereo not drawn), the pIC50 is 6.27 in data set [1] and 7.36 in data set [2]. In addition, the remaining at 0.5 h, 20 µM in data set [4] was < 5%.

Compound `CCCCCCCCc1ccc(OCC(=O)Cn2nnc(CCC(=O)O)n2)cc1` showed a pIC50 in data set [1] of 7.72. This compound also gave a logP in data set [3] of 5.5.

In the case of `CC(Oc1ccc(Oc2ccccc2)cc1)C(=O)Cn1nnc(CCCC(=O)O)n1` (stereo not drawn), the pIC50 in data set [1] was 6.14; in data set [2], 7.37. Further, the remaining at 0.5 h, 20 µM in data set [4] is < 5%.

Turning to `CC(C)Cc1ccc(C(C)C(=O)O)cc1` (stereo not drawn) [IBUPROFEN], the logP in data set [3] turned out to be 3.2.

For `CCCCCCOc1ccc(OCC(=O)Cn2nnc(CCC(=O)O)n2)cc1`, the pIC50 in data set [1] is 7.33; in data set [2] it was 7.49. The compound further registered a logP in data set [3] of 3.7.

For `CCCCCCc1ccc(OCC(=O)Cn2nnc(CCC(=O)O)n2)cc1`, the pIC50 is 7.44 in data set [1] and 7.64 in data set [2]. The compound also came in with a logP in data set [3] of 4.2.

In the case of `O=C(O)CCCc1nnnn1CC(=O)COc1ccc(Oc2ccccc2)cc1`, the negative-log IC50 (pIC50) in data set [1] was 5.48; in data set [2] it was 6.77. For the same compound, the remaining at 0.5 h, 20 µM in data set [4] was found to be 36%.

`CC(Oc1ccc(Oc2ccccc2)cc1)C(=O)Cn1cc(CCC(=O)O)nn1` (stereo not drawn): the pIC50 in data set [1] was 5.51; in data set [2] it was 6.77. Besides, in data set [4], the remaining at 0.5 h, 20 µM was 29%.

`CCCCCCCCCCOc1ccc(OCC(=O)COc2ccc(C(=O)O)cc2)cc1` showed a pIC50 in data set [6] of 8.15.

Regarding `CCCCCCOc1ccc(OC(C)C(=O)Cn2nnc(CCC(=O)O)n2)cc1` (stereo not drawn), the values for the pIC50 in data set [1] and in data set [2] were 6.72 and 7.47, respectively.

Regarding `CCCCCCOc1ccc(OCC(=O)C(C)n2nnc(CCCC(=O)O)n2)cc1` (stereo not drawn), the pIC50 in data set [1] was 6.60; in data set [2], 6.12.

Turning to `O=C(O)CCc1nnn(CC(=O)C2CCc3cc(-c4ccccc4)ccc3O2)n1` (stereo not drawn), the values for the pIC50 in data set [1] and in data set [2] were < 5.00 and 7.03, respectively. Besides, the remaining at 0.5 h, 20 µM in data set [4] is < 5%. In data set [7], this compound yielded an inhibition of 34%.

As to `O=C(O)CCCc1nnn(CC(=O)COc2ccc(Oc3ccccc3)cc2)n1`, the pIC50 is 6.55 in data set [1] and 7.27 in data set [2]. In data set [4], the remaining at 0.5 h, 20 µM was < 5%.

For `COc1ccc2c(c1)c(CC(=O)O)c(C)n2C(=O)c1ccc(Cl)cc1` [INDOMETHACIN], the solubility in data set [8] is 246 µg/mL (≈ 688 µM).

In turn, `CCCCCCCCc1ccc(OCC(=O)Cn2ccc3cc(C(=O)O)ccc32)cc1` gave a pIC50 in data set [6] of 7.62.

Turning to `CC(Oc1ccc(Oc2ccccc2)cc1)C(=O)Cn1nnnc1CCC(=O)O` (stereo not drawn), the figures for the pIC50 in data set [1] and in data set [2] were < 5.00 and 6.06, respectively. Moreover, the remaining at 0.5 h, 20 µM in data set [4] worked out at 86%. In data set [7], this compound yielded an inhibition of 39%.

Take `O=C(O)CCc1cn(CC(=O)COc2ccc(Oc3ccccc3)cc2)nn1`: the figures for the pIC50 in data set [1] and in data set [2] were 6.07 and 6.89, respectively. Moreover, the remaining at 0.5 h, 20 µM in data set [4] was < 5%.
